Experimental data taken from ChEMBL document CHEMBL1122744, “2-Chloroethyl (methylsulfonyl)methanesulfonate and related (methylsulfonyl)methanesulfonates. Antineoplastic activity in vivo” (J Med Chem, 1984).
Values joined by “and” are separate entries in the source; they are usually repeats but may differ in a detail not shown here. Identical values can stand only once.

What was measured:
[1] = Ratio of number of 60-day survivors to the total treated mice at dose 25 mg/kg in exp2; 2/6; format: functional
Mus musculus [2] = assay: Median survival time of the treated control groups, in which there are no 30-day survivors at dose 12 mg/kg in exp2; format: functional; details: 12 mg/kg
Mus musculus [3] = assay: Change in weight by day 5, obtained by subtracting treated groups of animals minus control groups of animals at dose 25 mg/kg in exp2; format: functional
In short: (§1)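 Mice were inoculated ip with 10^6 P388 leukemia cells on day 0, when treated and control mice weighed 19–22 g. Treatment was given ip once daily on days 1–5, within about 5 min of preparing the solution or suspension. Groups of six (occasionally five) were treated, with 30 untreated inoculated mice as controls. The day-5 weight change is the mean treated change minus the mean control change.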

Mus musculus [4] = assay: Median survival time of the untreated control groups, in which there are no 30-day survivors at dose 100 mg/kg in exp1; format: functional
Mus musculus [5] = assay: Mortality by day 5 expressed as number of mice died to the total treated at dose 25 mg/kg in exp1; 2/6; format: ADME, organism-based; design: dose 25 mg/kg; details: in vivo
Mus musculus [6] = assay: Change in weight by day 5, obtained by subtracting treated groups of animals minus control groups of animals at dose 6 mg/kg in exp2; format: functional
In short: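 Mice were inoculated ip with 10^6 P388 leukemia cells on day 0 and weighed 19–22 g that day. Compound was given ip once daily on days 1–5, within about 5 min of preparing the solution or suspension, to groups of six (occasionally five). Thirty inoculated untreated mice served as controls. The value is the average weight change of treated mice minus that of controls on day 5.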

[7] = Ratio of median survival times for non-survivors at dose 25 mg/kg in exp2; format: functional
In short: (§2)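 Mice were inoculated ip with 10^6 P388 leukemia cells on day 0. Groups of six (occasionally five) were dosed ip qd on days 1–5 with fresh suspensions; 30 mice served as untreated controls. Deaths were recorded daily up to day 60. T/C% compares the median survival of treated non-survivors (<60 days) with the control median. Medians used grouped data when there were no 30-day survivors, otherwise ungrouped data. t = toxic.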

Mus musculus [8] = assay: Mortality by day 5 expressed as number of mice died to the total treated at dose 200 mg/kg in exp1; 5/6; format: ADME, organism-based; design: dose 200 mg/kg; details: in vivo
Mus musculus [9] = assay: Mortality by day 5 expressed as number of mice died to the total treated at dose 6 mg/kg in exp2; 0/6; format: ADME, organism-based; design: dose 6 mg/kg; details: in vivo
Mus musculus [10] = assay: Mortality by day 5 expressed as number of mice died to the total treated at dose 25 mg/kg in exp2; 0/6; format: ADME, organism-based; design: dose 25 mg/kg; details: in vivo
[11] = Ratio of number of 60-day survivors to the total treated mice at dose 25 mg/kg in exp1; 0/6; format: functional
Mus musculus [12] = assay: Median survival time of the untreated control groups, in which there are no 30-day survivors at dose 25 mg/kg in exp2; format: functional
[13] = Ratio of median survival times for non-survivors at dose 25 mg/kg in exp1*-based on the four of six that survived bryond 5th day; format: functional
[14] = Ratio of median survival times for non-survivors at dose 50 mg/kg in exp1; t= toxic; format: ADME, organism-based; design: dose 50 mg/kg; details: in vivo
Mus musculus [15] = assay: Change in weight by day 5, obtained by subtracting treated groups of animals minus control groups of animals at dose 12 mg/kg in exp2; format: functional; in short: as §1
Mus musculus [16] = assay: Mortality by day 5 expressed as number of mice died to the total treated at dose 50 mg/kg in exp1; 6/6; format: ADME, organism-based; design: dose 50 mg/kg; details: in vivo
Mus musculus [17] = assay: Change in weight by day 5, obtained by subtracting treated groups of animals minus control groups of animals at dose 25 mg/kg in exp1.; format: functional; in short: as §1
Mus musculus [18] = assay: Median survival time of the untreated control groups, in which there are no 30-day survivors at dose 50 mg/kg in exp1; format: functional
[19] = Ratio of median survival times for non-survivors at dose 100 mg/kg in exp1; t=toxic; format: ADME, organism-based; design: dose 100 mg/kg; details: in vivo; in short: as §2
[20] = Ratio of number of 30-day survivors to the total treated mice at dose 25 mg/kg in exp2; 3/6; format: functional
Mus musculus [21] = assay: Median survival time of the treated control groups, in which there are no 30-day survivors at dose 25 mg/kg in exp1*-based on the four of six that survived bryond 5th day; format: functional
Mus musculus [22] = assay: Median survival time of the untreated control groups, in which there are no 30-day survivors at dose 25 mg/kg in exp1; format: functional
Mus musculus [23] = assay: Median survival time of the treated control groups, in which there are no 30-day survivors at dose 25 mg/kg in exp2; format: functional
[24] = Ratio of number of 60-day survivors to the total treated mice at dose 25 mg/kg in exp2; 1/6; format: functional
Mus musculus [25] = assay: Median survival time of the untreated control groups, in which there are no 30-day survivors at dose 12 mg/kg in exp2; format: functional
Mus musculus [26] = assay: Mortality by day 5 expressed as number of mice died to the total treated at dose 100 mg/kg in exp1; 6/6; format: ADME, organism-based; design: dose 100 mg/kg; details: in vivo
[27] = Ratio of median survival times for non-survivors at dose 12 mg/kg in exp2; format: functional; details: 12 mg/kg; in short: as §2
[28] = Ratio of number of 30-day survivors to the total treated mice at dose 25 mg/kg in exp1; 2/6; format: functional
Mus musculus [29] = assay: Change in weight by day 5, obtained by subtracting treated groups of animals minus control groups of animals at dose 50 mg/kg in exp2; format: functional; in short: as §1
Mus musculus [30] = assay: Median survival time of the treated control groups, in which there are no 30-day survivors at dose 100 mg/kg in exp1; format: functional
Mus musculus [31] = assay: Mortality by day 5 expressed as number of mice died to the total treated at dose 100 mg/kg in exp1; 0/6; format: ADME, organism-based; design: dose 100 mg/kg; details: in vivo
Mus musculus [32] = assay: Median survival time of the untreated control groups, in which there are no 30-day survivors at dose 200 mg/kg in exp1; format: functional
Mus musculus [33] = assay: Median survival time of the treated control groups, in which there are no 30-day survivors at dose 50 mg/kg in exp1; format: functional
Mus musculus [34] = assay: Mortality by day 5 expressed as number of mice died to the total treated at dose 50 mg/kg in exp1; 0/6; format: ADME, organism-based; design: dose 50 mg/kg; details: in vivo
[35] = Ratio of median survival times for non-survivors at dose 50 mg/kg in exp1; format: functional; design: unit: %; in short: as §2
[36] = Ratio of median survival times for non-survivors at dose 100 mg/kg in exp1; format: functional; design: unit: %; in short: as §2
Mus musculus [37] = assay: Change in weight by day 5, obtained by subtracting treated groups of animals minus control groups of animals at dose 50 mg/kg in exp1.; format: functional; in short: as §1
Mus musculus [38] = assay: Change in weight by day 5, obtained by subtracting treated groups of animals minus control groups of animals at dose 100 mg/kg in exp1.; format: functional; in short: as §1
[39] = Ratio of median survival times for non-survivors at dose 200 mg/kg in exp1; t= toxic; format: ADME, organism-based; design: dose 200 mg/kg; details: in vivo; in short: as §2

CS(=O)(=O)CS(=O)(=O)OCCF
Ratio [1]: 2
Median survival time (Mus musculus [2]): 19.8 and 15
Change in weight (Mus musculus [3]): -5.6
Median survival time (Mus musculus [4]): 11.2
Mortality (Mus musculus [5]): 2
Change in weight (Mus musculus [6]): -1.8
Ratio [7]: 286
Mortality (Mus musculus [8]): 5
Mortality (Mus musculus [9]): 0
Mortality (Mus musculus [10]): 0
Ratio [11]: 0
Median survival time (Mus musculus [12]): 10.5
Ratio [13]: 277
Ratio [14]: Toxic
Change in weight (Mus musculus [15]): -3.7
Mortality (Mus musculus [16]): 6
Change in weight (Mus musculus [17]): -4.3
Median survival time (Mus musculus [18]): 11.2
Ratio [19]: Toxic
Ratio [20]: 3
Median survival time (Mus musculus [21]): 31
Median survival time (Mus musculus [22]): 11.2
Median survival time (Mus musculus [23]): 30
Ratio [24]: 1
Median survival time (Mus musculus [25]): 10.5
Mortality (Mus musculus [26]): 6
Ratio [27]: 188 and 142
Ratio [28]: 2
Change in weight (Mus musculus [29]): -4.8

O=S(=O)(CCl)OCCBr
Median survival time (Mus musculus [30]): 12.7
Mortality (Mus musculus [31]): 0
Median survival time (Mus musculus [32]): 11.1
Median survival time (Mus musculus [4]): 11.1
Median survival time (Mus musculus [33]): 12.3
Mortality (Mus musculus [8]): 5
Mortality (Mus musculus [34]): 0
Median survival time (Mus musculus [18]): 11.1
Ratio [35]: 110
Ratio [36]: 114
Change in weight (Mus musculus [37]): -0.5
Change in weight (Mus musculus [38]): -1.5
Ratio [39]: Toxic
